Columns and labels:
[1] = target: T1, Pituitary adenylate cyclase-activating polypeptide type I receptor (Homo sapiens, UniProt P41586); test: Displacement of [125I]PACAP27 from human PAC1 receptor expressed in CHO cells; format: cell-based
Summary of the method: (§1)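 Membranes (10 µg) from CHO cells transfected with human PAC1, VPAC1 or VPAC2 receptor were incubated with 0.1 nM 125I-PACAP27 and competing peptide for 20 min at 37 °C. Buffer: 20 mM HEPES pH 7.4, 0.5% BSA, CaCl2, bacitracin. Reactions were stopped on ice. Bound ligand was collected by filtration on PEI-treated filters and counted by scintillation. Data were fit to a single-site model.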

[2] = target: T2, Vasoactive intestinal polypeptide receptor 1 (Homo sapiens, UniProt P32241); test: Displacement of [125I]PACAP27 from human VPAC1 receptor expressed in CHO cells; format: cell-based; summary of the method: as §1
T2 sequence (P32241 whole entry): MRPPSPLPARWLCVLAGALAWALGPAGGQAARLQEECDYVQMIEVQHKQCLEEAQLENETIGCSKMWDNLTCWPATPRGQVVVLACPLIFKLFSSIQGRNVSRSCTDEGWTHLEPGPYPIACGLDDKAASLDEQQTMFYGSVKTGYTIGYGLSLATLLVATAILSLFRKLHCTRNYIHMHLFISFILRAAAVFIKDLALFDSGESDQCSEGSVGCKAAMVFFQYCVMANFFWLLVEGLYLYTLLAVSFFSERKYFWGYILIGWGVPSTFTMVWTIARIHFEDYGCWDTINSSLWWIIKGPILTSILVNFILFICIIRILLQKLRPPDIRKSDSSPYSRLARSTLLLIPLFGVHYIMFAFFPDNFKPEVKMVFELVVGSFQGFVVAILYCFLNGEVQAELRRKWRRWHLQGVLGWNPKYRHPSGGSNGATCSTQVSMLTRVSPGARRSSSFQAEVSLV

[3] = target: T2, Vasoactive intestinal polypeptide receptor 1; test: Activity at human VPAC1 receptor in CHO cells by measuring cAMP accumulation; format: functional, cell-based
Summary of the method: (§2)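 CHO cells transfected with human PAC1, VPAC1 or VPAC2 receptor were incubated with peptide for 15 min at 37 °C. Buffer: HEPES pH 7.4 saline with 1% BSA, bacitracin and 100 µM IBMX as phosphodiesterase inhibitor. cAMP was measured by competitive 125I-cAMP scintillation proximity assay. Curves were fit to a single-site model.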

[4] = target: T1, Pituitary adenylate cyclase-activating polypeptide type I receptor; test: Activity at human PAC1 receptor in CHO cells by measuring cAMP accumulation; format: cell-based; summary of the method: as §2

T1 sequence (P41586 whole entry): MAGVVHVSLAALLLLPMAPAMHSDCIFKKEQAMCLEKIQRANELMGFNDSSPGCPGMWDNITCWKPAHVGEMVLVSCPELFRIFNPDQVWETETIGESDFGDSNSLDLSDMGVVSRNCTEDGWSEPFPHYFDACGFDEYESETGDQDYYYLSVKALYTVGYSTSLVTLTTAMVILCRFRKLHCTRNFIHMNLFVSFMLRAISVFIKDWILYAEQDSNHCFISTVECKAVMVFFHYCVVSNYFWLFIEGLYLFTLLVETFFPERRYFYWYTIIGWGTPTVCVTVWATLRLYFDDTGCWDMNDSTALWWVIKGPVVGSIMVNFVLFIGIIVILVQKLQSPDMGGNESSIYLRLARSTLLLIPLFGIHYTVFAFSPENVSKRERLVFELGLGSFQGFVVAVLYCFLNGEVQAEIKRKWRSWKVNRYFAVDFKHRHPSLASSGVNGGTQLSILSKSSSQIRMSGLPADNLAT

- IC50 [1]: 3 nM
- IC50 [2]: 12 nM
- EC50 [3]: 0.6 nM
- EC50 [4]: 0.13 nM
Compound: CC[C@H](C)[C@H](NC(=O)CNC(=O)[C@H](CC(=O)O)NC(=O)[C@H](CO)NC(=O)[C@@H](N)Cc1cnc[nH]1)C(=O)N[C@@H](Cc1ccccc1)C(=O)N[C@H](C(=O)N[C@@H](CC(=O)O)C(=O)N[C@@H](CO)C(=O)N[C@@H](Cc1ccc(O)cc1)C(=O)N[C@@H](CO)C(=O)N[C@@H](CCCN=C(N)N)C(=O)N[C@@H](Cc1ccc(O)cc1)C(=O)N[C@@H](CCCN=C(N)N)C(=O)N[C@@H](CCCCN)C(=O)N[C@@H](CCC(N)=O)C(=O)N[C@@H](CCSC)C(=O)N[C@@H](C)C(=O)N[C@H](C(=O)N[C@@H](CCCCN)C(=O)N[C@@H](CCCCN)C(=O)N[C@@H](Cc1ccc(O)cc1)C(=O)N[C@@H](CC(C)C)C(=O)N[C@@H](C)C(=O)N[C@@H](C)C(=O)N[C@H](C(=O)N[C@@H](CC(C)C)C(=O)O)C(C)C)C(C)C)[C@@H](C)O

— ChEMBL document CHEMBL1138207, “Engineering of a VPAC2 receptor peptide agonist to impart dipeptidyl peptidase IV stability and enhance in vivo glucose disposal” (J Med Chem, 2006)
